Experiments:
normal conscious dogs = assay: Mean arterial pressure after acute oral administration in normal conscious dogs; assay type: in vivo, dog; details: oral 350 μg/kg, n=6, up to 240 min
In short: (§1)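 Adult male mongrel dogs (15-20 kg) with a femoral arterial port were fed 100 mEq/day sodium for 5 days, with water ad lib and sling acclimation. On the study day they were fasted and kept 30 min in a sling while conscious. Randomized single oral 350 μg/kg dose (conjugate n=5; unconjugated peptide n=6; vehicle n=6). MAP and blood were taken at baseline and 10–240 min. Plasma hBNP and cGMP were measured by radioimmunoassay. Mean ± SEM; repeated-measures ANOVA with Bonferroni.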

plasma cGMP = assay type: in vivo, dog; details: oral 350 μg/kg; normal conscious dogs; n=6
In short: as §1

[1] = native BNP; quoted in the discussion, no reference given; cited from earlier work

## native hBNP: native human B-type natriuretic peptide, 32 amino acid mature form
Normal conscious dogs
  MAP response throughout the study (in words): did not change
Plasma cGMP
  Plasma cGMP response (in words): not statistically different from baseline levels
[1]
  Half life: approximately 20 minutes

Reference: publication PMC2767302 (Circulation, 2008)
